Measurements of several laboratories.
ADRB3: Beta-3 adrenergic receptor (ADRB3, Homo sapiens, UniProt P13945)

Cc1nc(C(C)(C)NC(=O)O[C@@H]2CN3CCC2CC3)cs1 has an inhibition of under 50% (N-terminal Xaa-Pro-Lys N-methyltransferase 1 (Homo sapiens, UniProt Q9BV86); enzyme activity, inhibitor, fluorescence; 100 µM).
C#Cc1n[nH]c2c(-c3cn(C(C)c4ccccn4)c(=O)[nH]c3=O)cc(F)cc12 (stereo not shown) gave an inhibition of 1.9% (Dual specificity protein kinase CLK2 (CLK2, Homo sapiens, UniProt P49760); enzyme activity, inhibitor; 1 µM).
c1ccc(C(NCCNC(c2ccccc2)c2ccccc2)c2ccccc2)cc1 has an inhibition of 59% (ADRB3; cell-free assay; 10 µM).
CN(C)C(=O)COC(=O)Cc1ccc(OC(=O)c2ccc(NC(=N)N)cc2)cc1 gave an inhibition of 24% (Collagenase 3 (MMP13, Homo sapiens, UniProt P45452); enzyme activity, inhibitor; 10 µM).
For COc1ccc(S(=O)(=O)N2CCCCC2)cc1C, the inhibition was under 30% (Thyrotropin-releasing hormone receptor (TRHR, Homo sapiens, UniProt P34981); ligand displacement, radioligand; 10 µM).
For C#Cc1n[nH]c2c(-c3cn([C@@H](C)c4ccccc4)c(=O)[nH]c3=O)cc(F)cc12, the inhibition was -1.2% (Tyrosine-protein kinase JAK1 (JAK1, Homo sapiens, UniProt P23458); enzyme activity, inhibitor; 0.1 µM).
For O=C(Nc1cccnn1)N1CCN([C@@H]2CCOc3cc(C(F)(F)F)ccc32)CC1, the inhibition was -4% (ADRB3; cell-free assay; 20 µM).
COCc1c(-c2cc3cc(C)cc(OC)c3s2)c2c(N)ncnn2c1CN1CCNC(=O)C1 gave an inhibition of 9% (ADRB3; ligand displacement, radioligand; 10 µM).
With C[C@H](C(=O)N[C@H]1COc2ccccc2[C@@H]1S(C)(=O)=O)c1ccc(F)cc1 the inhibition was 9% (Adenosine receptor A2b (ADORA2B, Homo sapiens, UniProt P29275); cell-free assay; 10 µM).
The inhibition of COc1cc(Nc2ncc(F)c(Nc3ccc4c(n3)NC(=O)C(C)(C)O4)n2)cc(OC)c1OC is reported as 0% (Casein kinase I isoform alpha-like (CSNK1A1L, Homo sapiens, UniProt Q8N752); binding, competition with immobilised ligand; 10 µM).
With COC(=O)NCCc1c(C(O)c2ccccc2)[nH]c2ccc(OC)cc12 (stereo not shown) the inhibition was 40 to 50% (Calmodulin-1 (CALM1, Homo sapiens, UniProt P0DP23); enzyme activity, inhibitor; 50 µM).
With O=C(NC[C@H](O)CO)[C@@H]1C[C@H](c2ccccc2)CCN1 (mixture of isomers) the inhibition was -11.2% (ADRB3; ligand displacement, radioligand; 10 µM).
The inhibition of CC(C)C[C@H](NC(=O)[C@H](Cc1ccccc1)NC(=O)c1cnccn1)B(O)O is reported as 77.9% (Lysosomal Pro-X carboxypeptidase (PRCP, Homo sapiens, UniProt P42785); enzyme activity, inhibitor; 33 µM).
